Reference: ChEMBL document CHEMBL4196235, “SAR of 4-Alkoxybenzoic Acid Inhibitors of the Trypanosome Alternative Oxidase” (ACS Med Chem Lett, 2018)
Activity calls are given as the source filed them. The calls are words filed in the database; no cut-off is given here.

Assays:
[1] = tested on: Trypanosoma brucei brucei; experiment: Antiparasitic activity against bloodstream trypomastigote stage of wild type Trypanosoma brucei brucei Lister 427 after 48 hrs by resazurin dye based fluorescence assay; format: functional, organism-based; conditions: for EC50: Lister 427, 48 h
In short: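 Bloodstream trypomastigotes of T. b. brucei s427 (wild type) were tested, both with and without glycerol. EC50 values are the mean of 3 experiments ± SEM.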

[2] = tested on: Trypanosoma brucei brucei; experiment: Resistant factor, ratio of EC50 for pentamidine-resistant bloodstream trypomastigote stage of Trypanosoma brucei brucei harboring AQP1 to 3 deletions to EC50 for bloodstream trypomastigote stage of wild-type Trypanosoma brucei brucei Lister 427 in presence of glycerol; format: functional
[3] = Selectivity index, ratio of CC50 for HEK293T cells to EC50 for bloodstream trypomastigote stage of wild type Trypanosoma brucei brucei Lister 427; format: toxicity; conditions: human; read-out: Ratio CC50/EC50
In short: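 The selectivity index was calculated as CC50 in HEK cells divided by EC50 against wild-type T. b. brucei s427 bloodstream trypomastigotes.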

[4] = tested on: Trypanosoma brucei brucei; experiment: Resistance factor, ratio of EC50 for diminazene, pentamidine and melaminophenyl arsenical-resistant bloodstream trypomastigote stage of Trypanosoma brucei brucei B48 harboring TbAT1 deletions to EC50 for bloodstream trypomastigote stage of wild-type Trypanosoma brucei brucei Lister 427; format: functional
[5] = target: Alternative oxidase, mitochondrial (Trypanosoma brucei brucei, UniProt Q26710); experiment: Inhibition of recombinant Trypanosoma brucei brucei alternative oxidase using ubiquinol-1 as substrate incubated for 2 mins followed by substrate addition by spectrophotometric method
Sequence of Alternative oxidase, mitochondrial (Q26710 whole entry): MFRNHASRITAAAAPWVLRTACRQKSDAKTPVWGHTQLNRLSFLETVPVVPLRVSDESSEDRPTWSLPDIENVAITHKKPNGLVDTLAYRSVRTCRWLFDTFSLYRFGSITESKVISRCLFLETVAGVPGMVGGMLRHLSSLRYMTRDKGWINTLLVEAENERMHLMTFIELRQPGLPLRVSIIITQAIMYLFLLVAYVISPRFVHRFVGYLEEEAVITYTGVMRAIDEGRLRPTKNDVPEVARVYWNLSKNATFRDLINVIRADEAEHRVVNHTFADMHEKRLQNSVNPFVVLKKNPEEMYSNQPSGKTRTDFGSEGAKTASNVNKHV
In short: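 The assay measured inhibition of the ubiquinol oxidase activity of purified recombinant ∆MTS-TAO from T. b. brucei.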

[6] = Cytotoxicity against HEK293T cells after 30 hrs by resazurin dye based fluorescence assay; format: cell-based, HEK-293T; conditions: human
In short: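 Cytotoxicity was measured on human embryonic kidney (HEK) cells and reported as CC50. Values are the mean of 3 experiments ± SEM.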

[7] = tested on: Trypanosoma brucei brucei; experiment: Resistant factor, ratio of EC50 for bloodstream trypomastigote stage of wild-type Trypanosoma brucei brucei Lister 427 assessed as inhibition of respiration in presence of glycerol to EC50 for bloodstream trypomastigote stage of wild-type Trypanosoma brucei brucei Lister 427 assessed as inhibition of respiration in absence of glycerol; format: functional
[8] = Dissociation constant, pKa of the compound; format: physicochemical
[9] = tested on: Trypanosoma brucei brucei; experiment: Antiparasitic activity against bloodstream trypomastigote stage of wild type Trypanosoma brucei brucei Lister 427 at 100 uM after 48 hrs by resazurin dye based fluorescence assay; format: functional, organism-based

Compound | EC50 [1] [µM] | Ratio EC50 [2] | selectivity ratio [3] | Ratio EC50 [4] | IC50 [5] [µM] | CC50 at 30 h [6] [µM] | Ratio EC50 [7] | pKa [8] | Activity [9] | Activity [1]
COC(=O)c1ccc(OCCCCCCCCCCCCC[P+](c2ccccc2)(c2ccccc2)c2ccccc2)cc1F.[Br-] | 0.05 | >2 | 4.5 | <1 | 0.74 | 0.22 |  |  |  | 
COC(=O)c1ccc(OCCCCCCCCCCCCC[n+]2cccc3ccccc32)cc1F.[Br-] | 2.4 |  | 1.4 | <1 | > 5 | 3.36 | <1 |  |  | 
O=Cc1ccc(OCCCCCCCCCCCCCBr)cc1O | 17.6 |  |  |  | 0.073 |  |  |  |  | 
C/C(=C\CO)CC/C=C(\C)COc1ccc(C(=O)O)cc1 |  |  |  | <1 | 2.4 |  |  | < 5 | inactive | 
CCOC(=O)c1ccc(OC/C(C)=C/CC/C(C)=C/CO)cc1O |  |  |  | <1 | > 5 |  |  |  |  | 
CCOC(=O)c1c(C)cc(OCCCCCCCCCCCCC[n+]2cccc3ccccc32)cc1O.[Br-] | 0.29 |  | 2.1 | <1 | > 5 | 0.61 |  |  |  | 
COC(=O)c1ccc(OCCCCCCCCCCCCC[P+](c2ccccc2)(c2ccccc2)c2ccccc2)cc1O.[Br-] | 0.018 |  |  | <1 | 0.015 |  |  |  |  | 
C/C(=C\CO)CC/C=C(\C)COc1ccc(C(=O)O)c(F)c1 |  |  |  | <1 | 1.1 |  |  | < 5 | inactive | 
COc1cc(OCCCCCCCCCCCCCBr)cc(O)c1C=O |  |  |  | <1 | 2.3 |  |  |  | inactive | 
COC(=O)c1ccc(OCCCCCCCCCC[P+](c2ccccc2)(c2ccccc2)c2ccccc2)cc1O.[Br-] | 0.002 |  | 184 | <1 | > 5 | 0.44 |  |  |  | 
COC(=O)c1ccc(OC/C(C)=C/CC/C(C)=C/CO)cc1F |  |  |  | <1 | > 5 | > 100 |  |  | inactive | 
COC(=O)c1ccc(OCCCCCCCCCCCCCBr)cc1F |  |  |  | <1 |  |  |  |  |  | inactive
Cc1cc(OCCCCCCCCCCCCC[n+]2cccc3ccccc32)ccc1C(=O)O.[Br-] | 10.6 |  | 2.3 | <1 | > 5 | 24.4 |  |  |  | 
CC(=O)OC/C=C(\C)CC/C=C(\C)COC(=O)c1ccc(O)cc1O |  |  |  | <1 | 0.0091 | > 20 | <1 |  |  | 
C/C(=C\CO)CC/C=C(\C)COc1ccc(C(=O)O)c(O)c1 |  |  |  | <1 | 2.1 |  |  | < 5 | inactive | 
O=C(O)c1ccc(OCCCCCCCCCC[P+](c2ccccc2)(c2ccccc2)c2ccccc2)cc1O.[Br-] | 0.73 |  | 11 | <1 | > 5 | 8.2 | <1 |  |  | 
C/C(=C\CO)CC/C=C(\C)CC/C=C(\C)COc1cc(C)c(C(=O)O)c(O)c1 |  |  |  | <1 | 0.0031 |  |  | < 5 | inactive | 
CC(=O)OC/C=C(\C)CC/C=C(\C)COC(=O)c1ccc(OC/C(C)=C/CC/C(C)=C/COC(C)=O)cc1O |  |  |  | <1 | > 5 |  |  |  |  | 
Cc1cc(OCCCCCCCCCCCCC[P+](c2ccccc2)(c2ccccc2)c2ccccc2)ccc1C(=O)O.[Br-] | 0.19 |  | 22 | <1 | > 5 | 4.24 | <1 |  |  | 

Compound | EC50 [1] [µM] | Ratio EC50 [2] | selectivity ratio [3] | Ratio EC50 [4] | IC50 [5] [µM] | CC50 at 30 h [6] [µM] | Ratio EC50 [7] | pKa [8] | Activity [9] | Activity [1]
CCOC(=O)c1c(C)cc(OC/C(C)=C/CC/C(C)=C/CC/C(C)=C/COC(C)=O)cc1O | 6.6 |  | 3.1 | <1 | > 5 | 20.8 |  |  |  | 
COC(=O)c1c(C)cc(OCCCCCCCCCCCCC[P+](c2ccccc2)(c2ccccc2)c2ccccc2)cc1O.[Br-] |  | >2 |  | <1 |  |  |  |  |  | 
COC(=O)c1ccc(OC/C(C)=C/CC/C(C)=C/COC(C)=O)cc1F |  |  |  | <1 |  |  |  |  |  | 
COC(=O)c1ccc(OCCCCCCCCCCCCCBr)cc1O | 8.1 |  | 3.5 | <1 | > 5 | 28.6 | <1 |  |  | 
COC(=O)c1ccc(OC/C(C)=C/CC/C(C)=C/COC(C)=O)cc1C | 17 |  | 2.7 | <1 | > 5 | 45.1 |  |  |  | 
COC(=O)c1ccc(OC/C(C)=C/CC/C(C)=C/COC(C)=O)cc1O | 19.3 |  | 1.7 | <1 | > 5 | 31.8 |  |  |  | 
O=C(NO)c1ccccc1O [SALICYLHYDROXAMIC ACID] | 62.9 |  |  |  |  |  |  |  |  | 
O=C(O)c1ccc(OCCCCCCCCCCCCC[P+](c2ccccc2)(c2ccccc2)c2ccccc2)cc1F.[Br-] | 0.037 | >2 | 225 | <1 | > 5 | 8.35 |  |  |  | 
COC(=O)c1ccc(OC/C(C)=C/CC/C(C)=C/CO)cc1O |  |  |  | <1 |  |  |  |  |  | 
COC(=O)c1ccc(OCCCCCCCCCCCCC[n+]2cccc3ccccc32)cc1C.[Br-] | 0.16 |  | 1.9 | <1 | > 5 | 0.3 |  |  |  | 
COC(=O)c1ccc(OCCCCCCCCCCCCCBr)cc1C |  |  |  | <1 |  |  |  |  |  | inactive
COC(=O)c1ccc(OCCCCCCCCCCCCC[P+](c2ccccc2)(c2ccccc2)c2ccccc2)cc1C.[Br-] | 0.018 | >2 | 19 | <1 | > 5 | 0.35 |  |  |  | 
O=C(O)c1ccc(OCCCCCCCCCCCCC[P+](c2ccccc2)(c2ccccc2)c2ccccc2)cc1O.[Br-] | 0.086 | >2 | 227 | <1 | > 5 | 19.6 |  |  |  | 
N=C(N)c1ccc(OCCCCCOc2ccc(C(=N)N)cc2)cc1 [PENTAMIDINE] | 0.0042 |  |  |  |  |  |  |  |  | 
CCOC(=O)c1c(C)cc(OCCCCCCCCCCCCCBr)cc1O | 8.9 |  | 3.3 | <1 | > 5 | 29.6 | <1 |  |  | 
COC(=O)c1ccc(OC/C(C)=C/CC/C(C)=C/CO)cc1C |  |  |  | <1 | 1.69 | > 100 |  |  | inactive | 
O=Cc1ccc(OCCCCCCCCCCCCC[n+]2cccc3ccccc32)cc1O | 1.75 |  | > 114 |  | 1.23 | > 200 |  |  |  | 
COC(=O)c1cc(OCCCCCCCCCCCCC[P+](c2ccccc2)(c2ccccc2)c2ccccc2)ccc1O.[Br-] | 0.028 |  |  | <1 | 0.012 | 0.64 |  |  |  | 
